Measured values from ChEMBL document CHEMBL4689842, “EUbOPEN Chemogenomics Library wave 1” (2021).
Where “and” joins values, the source holds several entries; their conditions need not be identical. Equal entries are not always repeated.

System: HEK-293T
Experiment: Multiplex assay against HEK293T;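 for Population Tubulin-Different-Phenotype (%): share of the cells with healthy nuclei that show this phenotype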
Type: toxicity, cell-based
Settings: human
How it was run: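 Live cells carried four stains from seeding: Hoechst33342, BioTracker Green Microtubule Cytoskeleton Dye, MitoTracker Red and Annexin V Alexa Fluor 680. They were imaged on a CQ1 microscope at 37°C and 5% CO2 after compound addition. Using CellPathfinder machine-learning gating, cells were split into Hoechst high-intensity objects or normal cells, normal cells into healthy, pyknosed or fragmented nuclei, and pyknosed cells into mitotic or apoptotic; tubulin, mitochondrial-mass and membrane-permeability phenotypes are per cents of healthy-nucleus cells.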

[1] = 12 h, 1 µM, compound concentration 1 uM, replicate 1
[2] = 12 h, 1 µM, compound concentration 1 uM, replicate 2
[3] = 12 h, 10 µM, compound concentration 10 uM, replicate 1
[4] = 12 h, 10 µM, compound concentration 10 uM, replicate 2
[5] = 24 h, 1 µM, compound concentration 1 uM, replicate 1
[6] = 24 h, 1 µM, compound concentration 1 uM, replicate 2
[7] = 24 h, 10 µM, compound concentration 10 uM, replicate 1
[8] = 24 h, 10 µM, compound concentration 10 uM, replicate 2
[9] = 48 h, 10 µM, compound concentration 10 uM, replicate 1
[10] = 48 h, 10 µM, compound concentration 10 uM, replicate 2

SMILES: COc1cc(N2CCC(N(C)C)CC2)ccc1Nc1ncc(Cl)c(Nc2ccccc2P(C)(C)=O)n1
- Population Apoptotic (%) [1]: 16%
- Population Fragmented Nuclei (%) [1]: 19%
- Population Healthy Nuclei (%) [1]: 61%
- Population Hoechst High Intensity Objects (%) [1]: 14%
- Population Membrane Permeable-Phenotype (%) [1]: 1%
- Population Mitochondria Different-Phenotype (%) [1]: 9%
- Population Mitotic Cells (%) [1]: 83%
- Population Normal (%) [1]: 85%
- Population Pyknosed Nuclei (%) [1]: 18%
- Population Tubulin-Different-Phenotype (%) [1]: 7%
- Total Cell Count [1]: 684
- Population Apoptotic (%) [2]: 14%
- Population Fragmented Nuclei (%) [2]: 8%
- Population Healthy Nuclei (%) [2]: 84%
- Population Hoechst High Intensity Objects (%) [2]: 5%
- Population Mitochondria Different-Phenotype (%) [2]: 19%
- Population Mitotic Cells (%) [2]: 85%
- Population Normal (%) [2]: 94%
- Population Pyknosed Nuclei (%) [2]: 6%
- Population Tubulin-Different-Phenotype (%) [2]: 21%
- Total Cell Count [2]: 1309
- Population Fragmented Nuclei (%) [3]: 10% and 13%
- Population Healthy Nuclei (%) [3]: 23% and 51%
- Population Hoechst High Intensity Objects (%) [3]: 21% and 20%
- Population Membrane Permeable-Phenotype (%) [3]: 0% and 6%
- Population Mitotic Cells (%) [3]: 29% and 78%
- Population Normal (%) [3]: 78% and 79%
- Population Pyknosed Nuclei (%) [3]: 66% and 35%
- Population Tubulin-Different-Phenotype (%) [3]: 97% and 54%
- Total Cell Count [3]: 211 and 606
- Population Fragmented Nuclei (%) [4]: 3%
- Population Hoechst High Intensity Objects (%) [4]: 12% and 9%
- Population Membrane Permeable-Phenotype (%) [4]: 3%
- Population Mitochondria Different-Phenotype (%) [4]: 86% and 54%
- Population Mitotic Cells (%) [4]: 41% and 87%
- Population Normal (%) [4]: 87% and 90%
- Population Tubulin-Different-Phenotype (%) [4]: 100% and 85%
- Population Apoptotic (%) [5]: 14%
- Population Fragmented Nuclei (%) [5]: 17%
- Population Healthy Nuclei (%) [5]: 69%
- Population Hoechst High Intensity Objects (%) [5]: 9%
- Population Membrane Permeable-Phenotype (%) [5]: 5%
- Population Mitochondria Different-Phenotype (%) [5]: 8%
- Population Mitotic Cells (%) [5]: 85%
- Population Normal (%) [5]: 90%
- Population Pyknosed Nuclei (%) [5]: 12%
- Population Tubulin-Different-Phenotype (%) [5]: 14%
- Total Cell Count [5]: 667
- Population Apoptotic (%) [6]: 12%
- Population Fragmented Nuclei (%) [6]: 20%
- Population Healthy Nuclei (%) [6]: 77%
- Population Hoechst High Intensity Objects (%) [6]: 4%
- Population Membrane Permeable-Phenotype (%) [6]: 3%
- Population Mitochondria Different-Phenotype (%) [6]: 4%
- Population Mitotic Cells (%) [6]: 87%
- Population Normal (%) [6]: 95%
- Population Pyknosed Nuclei (%) [6]: 2%
- Population Tubulin-Different-Phenotype (%) [6]: 19%
- Total Cell Count [6]: 2108
- Population Apoptotic (%) [7]: 74% and 37%
- Population Fragmented Nuclei (%) [7]: 12% and 14%
- Population Healthy Nuclei (%) [7]: 31% and 55%
- Population Hoechst High Intensity Objects (%) [7]: 24% and 22%
- Population Membrane Permeable-Phenotype (%) [7]: 1% and 7%
- Population Mitochondria Different-Phenotype (%) [7]: 98% and 51%
- Population Mitotic Cells (%) [7]: 25% and 62%
- Population Normal (%) [7]: 75% and 77%
- Population Pyknosed Nuclei (%) [7]: 55% and 30%
- Population Tubulin-Different-Phenotype (%) [7]: 98% and 73%
- Total Cell Count [7]: 229 and 561
- Population Fragmented Nuclei (%) [8]: 7% and 5%
- Population Hoechst High Intensity Objects (%) [8]: 19% and 9%
- Population Membrane Permeable-Phenotype (%) [8]: 0% and 10%
- Population Mitochondria Different-Phenotype (%) [8]: 95% and 60%
- Population Normal (%) [8]: 80% and 90%
- Population Tubulin-Different-Phenotype (%) [8]: 95% and 93%
- Population Apoptotic (%) [9]: 77%
- Population Fragmented Nuclei (%) [9]: 18%
- Population Healthy Nuclei (%) [9]: 34%
- Population Hoechst High Intensity Objects (%) [9]: 23%
- Population Membrane Permeable-Phenotype (%) [9]: 0%
- Population Mitochondria Different-Phenotype (%) [9]: 100%
- Population Mitotic Cells (%) [9]: 22%
- Population Normal (%) [9]: 76%
- Population Pyknosed Nuclei (%) [9]: 47%
- Population Tubulin-Different-Phenotype (%) [9]: 100%
- Total Cell Count [9]: 239
- Population Apoptotic (%) [10]: 91%
- Population Fragmented Nuclei (%) [10]: 8%
- Population Healthy Nuclei (%) [10]: 17%
- Population Hoechst High Intensity Objects (%) [10]: 17%
- Population Mitochondria Different-Phenotype (%) [10]: 90%
- Population Mitotic Cells (%) [10]: 8%
- Population Normal (%) [10]: 82%
- Population Pyknosed Nuclei (%) [10]: 74%
- Population Tubulin-Different-Phenotype (%) [10]: 85%
- Total Cell Count [10]: 147
